Assay outcomes from PubChem BioAssay.
The sample as a whole holds a higher share of hits than the screen did.
Dynein cargo inh: blocks dynein driven cargo transport along microtubules; 3617.4 mouse cells, GR-EGFP nuclear translocation imaging; test concentration mostly 20 µM; stimulated with dexamethasone, 1 µM; stronger effect = lower value; z-score, hits read low; 220,000 tested, 0.47% active; AID 1381;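 active = plate z-score of nuclear minus cytoplasmic receptor signal below a set negative limit, without overly bright fluorescence or cell loss, cut at about -3.5 in these data, passing the limit was not always enough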;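 also: z-score of nuclear minus cytoplasmic ring GR-EGFP intensity difference per well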
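Also added: dexamethasone, 1.0 µM final. Medium: tet-free, stripped-serum medium. Detection: fixed, Hoechst-stained cells imaged at 10x for EGFP. Read-out: nuclear-to-cytoplasmic GR-EGFP distribution per well. Times: induction 48 h, compound 1 h, agonist 30 min.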
Lmaj promast: inhibitors of Leishmania major promastigote growth | AID 1063 | 200,000 tested, 9% active | inhibition, % at 10 µM | Leishmania major promastigotes, resazurin fluorescence viability; in the data active = inhibition above about 50%;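 also: promastigotes grown with compound for 44 hours at 28 °C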
UPR XBP1 act: adaptive UPR (XBP1) activation; 330,000 tested, 0.33% active; CHO-XBP1 luciferase reporter, IRE1-XBP1 UPR activation, luminescence; percent of tunicamycin response, DMSO as zero; AID 463104; activation, % at 20 µM;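 active = versus positive control, 20 µM dose yields 30% or more activation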;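 also: 100% = tunicamycin at 10 µg/mL and 0% = DMSO only wells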
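Signal: luciferase luminescence; Assay system: CHO-XBP1 luciferase reporter cells; Amount: one thousand reporter cells per well; Dosing: 20 µM single concentration, DMSO 1%; Benchmarks: high control tunicamycin 10 µg/mL final, low control DMSO vehicle only; Schedule: 6 h compound exposure at 37 °C, 5% CO2; Evaluation: percent activation relative to tunicamycin reference.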
UPR CHOP act: apoptotic UPR (CHOP) activation; CHO-CHOP luciferase reporter, luminescence; percent of tunicamycin response over DMSO baseline; activation, % at 10 µM; 330,000 tested, 0.34% active;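 active = at 10 µM dose, activation of 40% or more, normalized to positive control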;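 also: 100% = tunicamycin at 10 µg/mL and 0% = DMSO alone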
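Assay system: CHO cells with stable CHOP pathway luciferase reporter; Buffer or medium: F12 plus 10% serum; Times: 16-18 h cell attachment, then 6 h compound exposure, 37 °C; Signal: luciferase luminescence; Read-out basis: percent activation relative to tunicamycin control; Control set: tunicamycin high control, DMSO low control.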
T cruzi inh: T. cruzi replication inhibition; 300,000 tested, 1.4% active; T. cruzi beta-gal in NIH3T3, luminescence, 90 h; inhibition, % (concentration not given with the values);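 active = mean inhibition across valid replicates above about 55%, limit read from the data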;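 also: signal also drops with host cell toxicity which is not excluded here; 0% = plate median of DMSO wells and 100% = zero luminescence signal; higher percent means less beta-gal luminescence so fewer parasites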
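Material: NIH/3T3 host cells with β-galactosidase reporter T. cruzi; Input: 5,000 host fibroblasts per well; Medium: DMEM, 2% fetal bovine serum; Compound: 50 nL DMSO compound solution per well; Schedule: 3 h host attachment, then at least 90 h co-culture; Detection: luminescent β-galactosidase signal after 60 min lysis.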
CHOP inh: blocks CHOP induction under ER stress; AID 2732; inhibition, % at 10 µM; 220,000 tested, 3.8% active; CHO-K1 CHOP-promoter luciferase, tunicamycin-induced, 15-18 h;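 active = compounds that reduced the stress-induced luciferase reporter signal by more than about 70% of percent inhibition, limit read from the data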;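 also: 0% = tunicamycin plus vehicle and 100% = wells without tunicamycin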
Starred values were filed as active, the others as inactive.

What do the screens show for `CC(C)C(NC(=O)C(c1ccccc1)c1ccccc1)c1nc2ccccc2[nH]1` (configuration not stated)?
Dynein cargo inh: 0.27; Lmaj promast: 9.8; UPR XBP1 act: -1.5; UPR CHOP act: -1.2; T cruzi inh: 17.7; CHOP inh: 77.5*

What do the screens show for `O=[N+]([O-])c1cccc(-c2noc(-c3cccs3)n2)c1`?
Dynein cargo inh: 0.278; UPR XBP1 act: 3.9; UPR CHOP act: 9.3; T cruzi inh: 8.4; CHOP inh: -1.3

How did COc1ccc(NC(=O)CN(C)C2=NS(=O)(=O)c3ccccc32)cc1Cl do in these assays?
UPR XBP1 act: 0.1; UPR CHOP act: -0.9

What do the screens show for `Cc1oc(-c2ccc(Cl)cc2)nc1CN1CCCC(C(=O)NC2CC2)C1` (configuration not stated)?
UPR XBP1 act: 0.2; UPR CHOP act: -2.4; T cruzi inh: 43.1

How did COC(=O)C1CCN(C(=O)CN(C)Cc2ccc(C(C)(C)C)cc2)CC1 do in these assays?
UPR XBP1 act: -4.7; UPR CHOP act: 3.4; T cruzi inh: 66.9*

What do the screens show for `COc1ccc(-n2c(-c3ccc(Br)cc3)c[n+]3c2CCCCC3)cc1`?
Dynein cargo inh: -0.189; Lmaj promast: 100.0*; UPR XBP1 act: -1.9; UPR CHOP act: -0.2; T cruzi inh: 66.3*; CHOP inh: 10.6

How did COc1cc(OC)c2cc(C(=O)N[C@@H](Cc3ccccc3)C(=O)O)n(C)c2c1 do in these assays?
UPR XBP1 act: -1.2; UPR CHOP act: 0.1; T cruzi inh: -8.0

What do the screens show for `O=C(CSc1nc2c(sc3ccccc32)c(=O)n1CCCN1CCCC1)NCc1ccco1`?
Dynein cargo inh: 0.895; Lmaj promast: 94.7*; UPR XBP1 act: -2.5; UPR CHOP act: 1.3; T cruzi inh: 14.7; CHOP inh: 8.7

How did CCOc1nc(Nc2ccc(OC)c(Cl)c2)nc(N2CCN(c3ccc(OC)cc3)CC2)n1 do in these assays?
Dynein cargo inh: -0.425; Lmaj promast: 71.8*; UPR XBP1 act: -4.5; UPR CHOP act: 0.7; T cruzi inh: 45.6; CHOP inh: 73.5*

Results for COc1ccccc1CNC(=O)Cn1cc(Br)ccc1=O ?
UPR XBP1 act: 1.1; UPR CHOP act: 1.1; T cruzi inh: -11.8

Results for COc1ccc(NC2CCCN(C(=O)c3ccc4nc(C)c(C)nc4c3)C2)cc1OC (configuration not stated) ?
UPR XBP1 act: -3.6; UPR CHOP act: -0.5; T cruzi inh: 8.4

How did CN(C)c1c2ccccc2nc2c(F)c(F)c(F)c(F)c12 do in these assays?
Dynein cargo inh: -0.296; Lmaj promast: 12.9; UPR XBP1 act: 2.4; UPR CHOP act: 27.0; T cruzi inh: 26.9; CHOP inh: 70.2*

How did COc1cc2[nH]c(=S)n(Cc3ccc(C)cc3)c(=O)c2cc1OC do in these assays?
Dynein cargo inh: 2.02; Lmaj promast: -0.4; UPR XBP1 act: -0.1; UPR CHOP act: -0.7; T cruzi inh: -2.5; CHOP inh: 11.4

How did O=C(Nc1nc(-c2ccccn2)cs1)c1ncc(Cl)c(Cl)c1Cl do in these assays?
Dynein cargo inh: 0.299; Lmaj promast: 100.5*; UPR XBP1 act: -3.4; UPR CHOP act: -0.3; T cruzi inh: 35.2; CHOP inh: 54.3

Results for CC(C)OC(=O)CSc1ncnc2c1cnn2Cc1ccccc1 ?
Dynein cargo inh: 0.427; Lmaj promast: 2.0; UPR XBP1 act: -1.7; UPR CHOP act: -0.4; T cruzi inh: -8.8; CHOP inh: 74.9*

Results for CCOc1ccc2c(c1)C(C)=CC(C)(C)N2 ?
UPR XBP1 act: -2.8; UPR CHOP act: 3.0

What do the screens show for `COc1ccc(O)c(CN2CCN(C/C=C/c3ccccc3)CC2)c1`?
Dynein cargo inh: -0.527; Lmaj promast: 85.0*; UPR XBP1 act: -1.1; UPR CHOP act: -0.2; T cruzi inh: 9.4; CHOP inh: 17.0

What do the screens show for `COC(=O)C1=C(Nc2ccc(C)cc2)C=C(C)C(C(=O)OC)C1c1ccc(OC)cc1` (configuration not stated)?
Dynein cargo inh: 0.143; Lmaj promast: 36.7; UPR XBP1 act: 0.5; UPR CHOP act: -0.8; T cruzi inh: 30.0; CHOP inh: -9.0

Results for COc1ccc(CCN2CC(C(=O)NCCc3ccccc3C)CCC2=O)cc1 (configuration not stated) ?
UPR XBP1 act: -8.0; UPR CHOP act: 1.7; T cruzi inh: 12.0

How did CCCCCCCCCCCCCCCC(=O)NCCc1c[nH]c2ccccc12 do in these assays?
Dynein cargo inh: 0.669; Lmaj promast: -8.7; UPR XBP1 act: -3.1; UPR CHOP act: -0.3; T cruzi inh: 2.4; CHOP inh: 6.8

How did Cc1ccc(OCCN2CCCCCC2)c(C)c1 do in these assays?
Dynein cargo inh: -0.853; Lmaj promast: 95.7*; UPR XBP1 act: -1.5; UPR CHOP act: -1.2; T cruzi inh: 39.2; CHOP inh: 11.8

Results for CC(C)c1cc(C(=O)OCC(=O)NC(=O)NCc2ccco2)c(O)c(C(C)C)c1 ?
Dynein cargo inh: -0.517; Lmaj promast: 37.3; UPR XBP1 act: 4.8; UPR CHOP act: -0.7; T cruzi inh: -16.8; CHOP inh: 102.1*

What do the screens show for `CCSc1nnc(N2C(=O)CC(c3ccsc3)C3=C2CC(C)(C)CC3=O)s1` (configuration not stated)?
Dynein cargo inh: -0.242; Lmaj promast: 67.3*; UPR XBP1 act: 4.2; UPR CHOP act: -0.4; T cruzi inh: 2.0; CHOP inh: 5.7

What do the screens show for `COC(=O)C1=C(C)N(c2ccccc2)C(=S)NC1c1ccccc1C(F)(F)F` (configuration not stated)?
Dynein cargo inh: -0.143; Lmaj promast: 69.8*; UPR XBP1 act: 1.1; UPR CHOP act: 0.0; T cruzi inh: 6.1; CHOP inh: 10.9

What do the screens show for `O=S(=O)(NC1c2cccc3cccc(c23)C1N1CCNCC1)c1ccc(Cl)cc1` (configuration not stated)?
Dynein cargo inh: 3.82; Lmaj promast: 99.7*; UPR XBP1 act: -0.6; UPR CHOP act: 2.9; T cruzi inh: 35.5; CHOP inh: 0.5

How did O=[N+]([O-])c1ccn(-c2nc(-c3ccccc3)cc(C(F)(F)F)n2)n1 do in these assays?
Dynein cargo inh: -0.0253; Lmaj promast: 79.2*; UPR XBP1 act: -0.7; UPR CHOP act: -0.3; T cruzi inh: 46.9; CHOP inh: 14.4

What do the screens show for `Cc1ccc(Oc2ccc(NC(=O)CSc3n[nH]c(N)n3)cc2)cc1`?
Dynein cargo inh: -0.5; Lmaj promast: 58.7*; UPR XBP1 act: 3.2; UPR CHOP act: 1.2; T cruzi inh: 9.5; CHOP inh: 25.9

What do the screens show for `Cc1ccc(S(=O)(=O)N2CCCC2)cc1C(=O)NCc1ccccc1CN1CCCC1`?
UPR XBP1 act: 0.4; UPR CHOP act: 1.3
